Drawing on ChEMBL document CHEMBL4043182, “On the synthesis of quinone-based BODIPY hybrids: New insights on antitumor activity and mechanism of action in cancer cells” (Bioorg Med Chem Lett, 2017), this text covers IC50 for three compounds.

Test [1] relates to PC-3. Nature of the test: Cytotoxicity against human PC3 cells after 24 hrs in presence of GSH-OEt by MTT assay. It counts as functional, cell-based. As to conditions: PC-3, 24 h. The gist of the method:
(§1)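 24 h MTT exposure (0.04–40.92 µM in 0.1% DMSO), with or without co-treatment with GSH ethyl ester (15 mM) to gauge the ROS contribution. MTT was 0.5 mg/mL for 3 h, with formazan dissolved in DMSO and absorbance at 595 nm expressed as % of control. Triplicate, repeated at least three times.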
(Tetrazolium assays rely on reduction of a dye to a coloured formazan, in cell work by metabolically active cells.)

In another test the test system is MDA-MB-435. Put plainly: Antiproliferative activity against human MDA-MB-435 cells after 72 hrs by MTT assay. The following applies: MDA-MB-435, 72 h. It counts as functional, cell-based. The gist of the method: (§2)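 MTT reduction: cancer lines plated at 0.7×10^5 to 0.3×10^6 cells/well, V79 and L929 fibroblasts at 0.5×10^5 cells/well. Compounds in DMSO (0.1%) were given for 24 h at 0.04–40.92 µM or 72 h at 0.04–8.19 µM. Fresh medium with 0.5 mg/mL MTT was added for 3 h, then formazan was dissolved in DMSO and read at 595 nm as % of control. IC50 came from nonlinear regression with 95% CI. Doxorubicin (0.001–1.06 µM) was the positive control. Triplicate, ≥3 repeats.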

The test system of test [2] is L929. Nature of the test: Cytotoxicity against mouse L929 cells after 24 hrs in presence of GSH-OEt by MTT assay. It counts as cell-based. As to conditions: L929, 24 h. The gist of the method: as §1
The subject of test [3] is SF-295. Put plainly: Cytotoxicity against human SF295 cells after 24 hrs in absence of GSH-OEt by MTT assay. The test is classed as functional, cell-based. As to conditions: SF-295, 24 h. The gist of the method:
as §1

For a further test, the system named is V79. Put plainly: Antiproliferative activity against chinese hamster V79 cells after 72 hrs by MTT assay. It counts as cell-based. As to conditions: Cricetulus griseus, V79, 72 h. The method in brief: as §2
Test [4] concerns L929. Nature of the test: Antiproliferative activity against mouse L929 cells after 72 hrs by MTT assay. The test is classed as cell-based. As to conditions: L929, 72 h. The gist of the method: as §2
Test [5] has as its system PC-3. Put plainly: Antiproliferative activity against human PC3 cells after 72 hrs by MTT assay. It counts as functional, cell-based. As to conditions: PC-3, 72 h. The gist of the method: as §2
In test [6] the test system is SF-295. Put plainly: Antiproliferative activity against human SF295 cells after 72 hrs by MTT assay. It counts as functional, cell-based. The following applies: SF-295, 72 h. The method in brief: as §2
Test [7] relates to L929. Nature of the test: Cytotoxicity against mouse L929 cells after 24 hrs in absence of GSH-OEt by MTT assay. The test is classed as cell-based. As to conditions: L929, 24 h. The gist of the method:
as §1

The subject of test [8] is HCT-116. Nature of the test: Antiproliferative activity against human HCT116 cells after 72 hrs by MTT assay. The test is classed as functional, cell-based. The following applies: HCT-116, 72 h. The gist of the method: as §2
In test [9] the test system is SF-295. Nature of the test: Cytotoxicity against human SF295 cells after 24 hrs in presence of GSH-OEt by MTT assay. It counts as functional, cell-based. The following applies: SF-295, 24 h. The method in brief: as §1
The next test deals with SW-620. Put plainly: Antiproliferative activity against human SW620 cells after 72 hrs by MTT assay. The test is classed as functional, cell-based. As to conditions: SW-620, 72 h. The gist of the method: as §2
In test [10] the test system is HCT-116. Put plainly: Cytotoxicity against human HCT116 cells after 24 hrs in presence of GSH-OEt by MTT assay. The test is classed as functional, cell-based. The following applies: HCT-116, 24 h. The method in brief:
as §1

The subject of test [11] is PC-3. Put plainly: Cytotoxicity against human PC3 cells after 24 hrs in absence of GSH-OEt by MTT assay. It counts as functional, cell-based. As to conditions: PC-3, 24 h. The gist of the method: as §1
The subject of test [12] is HCT-116. Put plainly: Cytotoxicity against human HCT116 cells after 24 hrs in absence of GSH-OEt by MTT assay. The test is classed as functional, cell-based. The following applies: HCT-116, 24 h. The gist of the method: as §1

Each structure is given as a SMILES string.

Turning to `O=C1C2=C(OC(Cn3cc(CNc4ccc5n4[B-](F)(F)[N+]4=C(Cl)C=CC4=C5c4ccccc4)nn3)C2)C(=O)c2ccccc21` (stereo unspecified), the IC50 – broadly, the concentration that inhibits the measured activity by half – was greater than 40 µM in the test on PC-3 [1]; greater than 8.19 µM with MDA-MB-435; greater than 40 µM in the test with L929 [2]; greater than 40 µM in the test with SF-295 [3]; greater than 8.19 µM with V79; greater than 8.19 µM in the test on L929 [4]. For the same compound, the concentration for half-maximal inhibition (IC50) with PC-3 [5] is greater than 8.19 µM; with SF-295 [6] it was greater than 8.19 µM; with L929 [7], greater than 40 µM; with HCT-116 [8], greater than 8.19 µM; in the test with SF-295 [9], greater than 40 µM; in the test on SW-620, greater than 8.19 µM. In addition, the IC50 with HCT-116 [10], in the test on PC-3 [11] and in the test with HCT-116 [12] was greater than 40 µM throughout.

Regarding `CC1(C)CC(n2cc(CNc3ccc4n3[B-](F)(F)[N+]3=C(Cl)C=CC3=C4c3ccccc3)nn2)C2=C(O1)C(=O)c1ccccc1C2=O` (stereo unspecified), the IC50 with PC-3 [1] is greater than 40 µM; with MDA-MB-435, greater than 7.83 µM; with L929 [2] it was greater than 40 µM; with SF-295 [3], greater than 40 µM; in the test on V79, greater than 7.83 µM; in the test with L929 [4], greater than 7.83 µM. For the same compound, the IC50 in the test with PC-3 [5] is greater than 7.83 µM; with SF-295 [6] it was greater than 7.83 µM; with L929 [7] it was greater than 40 µM; in the test on HCT-116 [8] it was greater than 7.83 µM; with SF-295 [9], greater than 40 µM; in the test on SW-620, greater than 7.83 µM. Further, the IC50 in the test on HCT-116 [10], in the test with PC-3 [11] and in the test with HCT-116 [12] was greater than 40 µM in each case.

Turning to `COc1cccc2c1C(=O)c1c(O)c3c(c(O)c1C2=O)C[C@@](O)(C(=O)CO)C[C@@H]3O[C@H]1C[C@H](N)[C@H](O)[C@H](C)O1` [DOXORUBICIN], the IC50 was found to be 0.94 µM in the test on MDA-MB-435; 0.25 µM with V79; 0.22 µM in the test with L929 [4]; 0.05 µM in the test on PC-3 [5]; 0.45 µM in the test with SF-295 [6]; 0.29 µM in the test on SW-620.
